Columns and labels:
[1] = test system: sandwich‐cultured human hepatocytes; assay: Hepatobiliary disposition in sandwich-cultured human hepatocytes; assay type: in vitro ADME; details: 10 min
Summary of the method: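 Sandwich-cultured human hepatocytes from three donor liver preparations, cultured 6 days. [14C]-test compound was applied at 10 and 250 μmol/L, with [3H]-taurocholate as transporter-function control and LDH release as cytotoxicity check. Radioactivity was read by LSC. Accumulation is mean ± SD of triplicate wells. BEI, CLbiliary, intracellular concentration and Cic/Cec were derived.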

[2] = test system: sandwich‐cultured mouse (NMRI) hepatocytes; assay: Hepatobiliary disposition in sandwich-cultured mouse hepatocytes; assay type: in vitro ADME; details: 1 μmol/L, 10 min
[3] = donor 1, 1 μmol/L, mean ± SD of triplicate wells
[4] = donor 2, 1 μmol/L, mean ± SD of triplicate wells
[5] = donor 3, 1 μmol/L, mean ± SD of triplicate wells
[6] = mean ± standard error of 3 donors, 1 μmol/L

BEI ([1]; donor 1, 1 μmol/L): 44.6% | CLbiliary ([1]; donor 1, 1 μmol/L): 7.16 mL/min/kg | Cellular accumulation [1, 3]: 30.7 ± 2.8 pmol/mg | Total accumulation [1, 3]: 55.3 ± 5.7 pmol/mg | BEI ([1]; donor 2, 1 μmol/L): 74.2% | CLbiliary ([1]; donor 2, 1 μmol/L): 19.3 mL/min/kg | Cellular accumulation [1, 4]: 23.2 ± 1.9 pmol/mg | Total accumulation [1, 4]: 89.7 ± 3.6 pmol/mg | BEI ([1]; donor 3, 1 μmol/L): 66.5% | CLbiliary ([1]; donor 3, 1 μmol/L): 31.0 mL/min/kg | Cellular accumulation [1, 5]: 53.9 ± 2.0 pmol/mg | Total accumulation [1, 5]: 161 ± 12 pmol/mg | BEI [1, 6]: 61.7 ± 8.9% | CLbiliary [1, 6]: 19.2 ± 6.9 mL/min/kg | Cellular accumulation [1, 6]: 35.9 ± 9.2 pmol/mg | Total accumulation [1, 6]: 102 ± 31 pmol/mg | BEI [2]: 30.5% | CLbiliary [2]: 66.8 mL/min/kg | Cellular accumulation ([2]; mean ± SD of triplicate wells): 150 ± 28 pmol/mg | Total accumulation ([2]; mean ± SD of triplicate wells): 215 ± 23 pmol/mg
SMILES: C[C@H](CCC(=O)NCCS(=O)(=O)O)[C@H]1CC[C@H]2[C@@H]3[C@H](O)C[C@@H]4C[C@H](O)CC[C@]4(C)[C@H]3C[C@H](O)[C@]12C [TCA, taurocholate, reference compound]

Reference: article PMC4804314 (Pharmacology Research & Perspectives, 2016)
